Data published in ChEMBL document CHEMBL4765233, “From Lead to Drug Candidate: Optimization of 3-(Phenylethynyl)-1H-pyrazolo[3,4-d]pyrimidin-4-amine Derivatives as Agents for the Treatment of Triple Negative Breast Cancer” (J Med Chem, 2016).
Calls of active or inactive are those of the source. The rule behind the calls is not given here.

Legend:
[1] = test system: MDA-MB-435; experiment: Antiproliferative activity against human MDA-MB-435 cells assessed as reduction in cell viability incubated for 72 hrs by MTT assay; format: functional, cell-based; conditions: MDA-MB-435, 72 h
Outline: (§1)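 MTT viability assay. ATCC cell lines were grown in designated medium with 10% FBS at 37 °C, 5% CO2. Cells seeded at 1500−30000 per well and incubated 24 h, then exposed to compound (0−10 μg/mL) for 72 h. MTT added for 2−4 h. Formazan dissolved in DMSO (adherent) or acidified SDS overnight (suspension), absorbance read at 570 nm. Triplicates; IC50 calculated.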

[2] = Half-life in Sprague-Dawley rat at 10 mg/kg, po administered via gavage by LC-MS analysis; format: ADME, organism-based; conditions: in vivo
[3] = Metabolic stability in mouse liver microsomes assessed as parent compound remaining at 1 uM measured after 60 mins in presence of NADPH by HPLC-MS/MS analysis; format: ADME, Microsome; conditions: read-out: Stabilty
Outline: (§2)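 Compound at 1 μM incubated with 0.5 mg/mL liver microsomes and 1 mM NADPH. Samples taken at 0, 10, 15, 30, 45 and 60 min and quenched with acetonitrile. After centrifugation, supernatant analysed by HPLC-MS/MS, with percent parent remaining relative to the 0 min area.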

[4] = Metabolic stability in rat liver microsomes assessed as parent compound remaining at 1 uM measured after 60 mins in presence of NADPH by HPLC-MS/MS analysis; format: ADME, Microsome; conditions: read-out: Stabilty; outline: as §2
[5] = target: Fibroblast growth factor receptor 3 (Homo sapiens, UniProt P22607); experiment: Inhibition of human recombinant FGFR3 (447 to 761 residues) using poly(Glu,Tyr)4:1 as substrate incubated for 40 mins in presence of [gamma33P-ATP] by radiometric scintillation counting analysis
Sequence of Fibroblast growth factor receptor 3 (P22607 whole entry, the tested form may be a part): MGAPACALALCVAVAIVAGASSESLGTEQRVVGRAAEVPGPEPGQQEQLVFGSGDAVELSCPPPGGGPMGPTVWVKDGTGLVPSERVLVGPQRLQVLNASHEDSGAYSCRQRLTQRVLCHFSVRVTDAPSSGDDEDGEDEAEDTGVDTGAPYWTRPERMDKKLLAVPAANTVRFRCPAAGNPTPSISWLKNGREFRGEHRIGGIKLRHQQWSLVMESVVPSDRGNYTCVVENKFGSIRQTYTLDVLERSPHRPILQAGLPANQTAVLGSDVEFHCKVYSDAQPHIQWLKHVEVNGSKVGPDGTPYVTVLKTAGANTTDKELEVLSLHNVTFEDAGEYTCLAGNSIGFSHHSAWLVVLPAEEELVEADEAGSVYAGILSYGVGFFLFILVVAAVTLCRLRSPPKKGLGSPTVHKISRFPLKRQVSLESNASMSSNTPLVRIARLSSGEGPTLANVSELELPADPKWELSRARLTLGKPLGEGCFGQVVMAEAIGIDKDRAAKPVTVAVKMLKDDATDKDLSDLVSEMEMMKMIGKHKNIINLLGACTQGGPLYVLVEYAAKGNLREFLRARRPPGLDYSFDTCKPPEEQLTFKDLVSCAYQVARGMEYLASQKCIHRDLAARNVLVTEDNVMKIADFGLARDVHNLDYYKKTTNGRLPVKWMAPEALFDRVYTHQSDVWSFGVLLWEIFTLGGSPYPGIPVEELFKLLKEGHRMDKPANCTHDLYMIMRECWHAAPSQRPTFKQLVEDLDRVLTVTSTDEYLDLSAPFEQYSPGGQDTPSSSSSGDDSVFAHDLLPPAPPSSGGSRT
Outline: (§3)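 Radiometric kinase assay run as an external profiling service, with ATP at the Km of each kinase. IC50 values are means of two independent experiments.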

[6] = target: Ribosomal protein S6 kinase alpha-3 (Homo sapiens, UniProt P51812); experiment: Inhibition of human recombinant RSK2 (2 to end residues) using KKKNRTLSVA as substrate incubated for 40 mins in presence of [gamma33P-ATP] by radiometric scintillation counting analysis; outline: as §3
Sequence of Ribosomal protein S6 kinase alpha-3 (P51812 whole entry): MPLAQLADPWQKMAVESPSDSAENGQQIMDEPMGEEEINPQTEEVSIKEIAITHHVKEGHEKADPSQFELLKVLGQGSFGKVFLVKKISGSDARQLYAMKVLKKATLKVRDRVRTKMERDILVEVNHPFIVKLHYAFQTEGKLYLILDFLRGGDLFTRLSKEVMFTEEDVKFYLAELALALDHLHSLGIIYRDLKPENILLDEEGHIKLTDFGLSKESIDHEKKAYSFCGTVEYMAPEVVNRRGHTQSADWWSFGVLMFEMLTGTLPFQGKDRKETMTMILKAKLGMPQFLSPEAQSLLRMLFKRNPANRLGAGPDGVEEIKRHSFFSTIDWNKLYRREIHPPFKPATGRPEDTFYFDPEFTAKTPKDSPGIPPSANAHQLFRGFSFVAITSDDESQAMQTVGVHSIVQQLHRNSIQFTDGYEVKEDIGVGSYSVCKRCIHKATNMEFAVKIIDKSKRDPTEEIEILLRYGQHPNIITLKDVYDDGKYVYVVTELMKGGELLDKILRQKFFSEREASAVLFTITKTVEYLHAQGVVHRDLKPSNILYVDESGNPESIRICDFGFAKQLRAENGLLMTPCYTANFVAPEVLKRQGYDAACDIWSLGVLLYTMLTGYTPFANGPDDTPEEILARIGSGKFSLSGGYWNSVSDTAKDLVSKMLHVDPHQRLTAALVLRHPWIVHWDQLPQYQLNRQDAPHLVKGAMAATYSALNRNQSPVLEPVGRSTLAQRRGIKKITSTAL

[7] = target: Platelet-derived growth factor receptor alpha (Homo sapiens, UniProt P16234); experiment: Inhibition of human recombinant PDGFRalpha (550 to end residues) using poly(Glu, Tyr)4:1 as substrate incubated for 40 mins in presence of [gamma33P-ATP] by radiometric scintillation counting analysis; outline: as §3
Sequence of Platelet-derived growth factor receptor alpha (P16234 whole entry): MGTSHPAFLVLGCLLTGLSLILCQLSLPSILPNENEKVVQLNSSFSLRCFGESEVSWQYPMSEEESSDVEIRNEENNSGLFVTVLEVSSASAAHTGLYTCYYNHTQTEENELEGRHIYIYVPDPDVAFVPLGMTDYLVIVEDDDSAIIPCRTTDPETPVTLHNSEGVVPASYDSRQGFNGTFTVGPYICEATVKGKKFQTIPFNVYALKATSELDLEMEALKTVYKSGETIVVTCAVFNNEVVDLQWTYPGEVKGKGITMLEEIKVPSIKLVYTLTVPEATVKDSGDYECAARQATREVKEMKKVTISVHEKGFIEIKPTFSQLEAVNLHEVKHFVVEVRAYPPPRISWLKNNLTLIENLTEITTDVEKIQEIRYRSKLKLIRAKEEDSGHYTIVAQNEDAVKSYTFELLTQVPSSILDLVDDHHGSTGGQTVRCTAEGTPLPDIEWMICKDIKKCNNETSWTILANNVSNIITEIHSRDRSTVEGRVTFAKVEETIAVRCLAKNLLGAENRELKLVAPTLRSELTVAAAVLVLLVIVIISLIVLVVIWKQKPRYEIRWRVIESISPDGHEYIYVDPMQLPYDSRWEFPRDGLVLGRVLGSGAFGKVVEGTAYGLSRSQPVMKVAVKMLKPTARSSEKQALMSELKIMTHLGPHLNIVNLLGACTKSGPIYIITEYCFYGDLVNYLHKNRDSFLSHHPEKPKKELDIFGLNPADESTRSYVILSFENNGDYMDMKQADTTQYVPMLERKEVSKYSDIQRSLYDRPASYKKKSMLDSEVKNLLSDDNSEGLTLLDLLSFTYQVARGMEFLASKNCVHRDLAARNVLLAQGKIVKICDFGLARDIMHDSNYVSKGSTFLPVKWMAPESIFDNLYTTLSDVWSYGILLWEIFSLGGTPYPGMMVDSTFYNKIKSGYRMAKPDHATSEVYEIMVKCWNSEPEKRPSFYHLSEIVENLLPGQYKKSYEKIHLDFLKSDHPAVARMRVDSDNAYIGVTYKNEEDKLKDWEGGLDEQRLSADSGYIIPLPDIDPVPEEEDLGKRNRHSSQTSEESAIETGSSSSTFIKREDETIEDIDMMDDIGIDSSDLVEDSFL

[8] = target: Platelet-derived growth factor receptor beta (Homo sapiens, UniProt P09619); experiment: Inhibition of human recombinant PDGFRbeta (557 to end residues) using poly(Glu, Tyr)4:1 as substrate incubated for 40 mins in presence of [gamma33P-ATP] by radiometric scintillation counting analysis
Sequence of Platelet-derived growth factor receptor beta (P09619 whole entry): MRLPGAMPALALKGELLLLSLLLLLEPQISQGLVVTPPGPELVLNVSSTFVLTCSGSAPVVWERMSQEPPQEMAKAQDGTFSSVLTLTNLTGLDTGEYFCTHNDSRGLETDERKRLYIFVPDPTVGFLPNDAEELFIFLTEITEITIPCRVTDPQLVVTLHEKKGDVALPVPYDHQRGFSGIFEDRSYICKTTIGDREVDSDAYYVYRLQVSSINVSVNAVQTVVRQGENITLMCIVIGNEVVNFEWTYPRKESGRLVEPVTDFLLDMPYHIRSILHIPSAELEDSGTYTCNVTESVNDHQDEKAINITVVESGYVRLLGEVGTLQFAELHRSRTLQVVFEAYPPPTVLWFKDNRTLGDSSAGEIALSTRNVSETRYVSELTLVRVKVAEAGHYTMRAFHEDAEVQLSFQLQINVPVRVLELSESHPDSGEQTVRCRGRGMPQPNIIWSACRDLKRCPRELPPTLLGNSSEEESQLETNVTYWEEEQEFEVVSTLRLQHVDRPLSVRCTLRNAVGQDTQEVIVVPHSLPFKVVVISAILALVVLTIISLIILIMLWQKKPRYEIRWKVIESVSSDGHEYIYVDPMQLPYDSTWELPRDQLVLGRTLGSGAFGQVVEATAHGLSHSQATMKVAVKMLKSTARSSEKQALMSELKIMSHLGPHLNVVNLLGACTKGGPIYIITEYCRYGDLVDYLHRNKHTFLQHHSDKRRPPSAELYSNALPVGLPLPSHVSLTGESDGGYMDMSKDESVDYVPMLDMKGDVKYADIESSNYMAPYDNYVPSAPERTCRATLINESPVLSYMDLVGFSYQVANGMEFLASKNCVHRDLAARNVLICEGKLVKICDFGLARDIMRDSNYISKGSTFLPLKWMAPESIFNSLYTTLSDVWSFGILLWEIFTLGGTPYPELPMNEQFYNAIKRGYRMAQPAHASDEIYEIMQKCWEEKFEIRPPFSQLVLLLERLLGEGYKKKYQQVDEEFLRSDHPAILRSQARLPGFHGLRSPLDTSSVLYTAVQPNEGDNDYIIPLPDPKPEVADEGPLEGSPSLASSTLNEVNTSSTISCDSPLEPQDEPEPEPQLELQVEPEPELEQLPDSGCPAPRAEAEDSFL

[9] = test system: HCC1937; experiment: Antiproliferative activity against human HCC1937 cells assessed as reduction in cell viability incubated for 72 hrs by MTT assay; format: functional, cell-based; conditions: HCC1937, 72 h; outline: as §1
[10] = test system: HT-29; experiment: Antiproliferative activity against human HT-29 cells assessed as reduction in cell viability incubated for 72 hrs by MTT assay; format: functional, cell-based; conditions: HT-29, 72 h; outline: as §1
[11] = test system: PLC-PRF-5; experiment: Antiproliferative activity against human PLC-PRF-5 cells assessed as reduction in cell viability incubated for 72 hrs by MTT assay; format: functional, cell-based; conditions: PLC-PRF-5, 72 h; outline: as §1
[12] = test system: MDA-MB-231; experiment: Induction of apoptosis in human MDA-MB-231 cells assessed as necrotic cells at 0.03 uM incubated for 24 hrs by annexin V-FITC and propidium iodide staining based flow cytometry analysis (reference value: 0.2 %); format: functional
[13] = test system: MDA-MB-231; experiment: Induction of apoptosis in human MDA-MB-231 cells assessed as necrotic cells at 0.1 uM incubated for 24 hrs by annexin V-FITC and propidium iodide staining based flow cytometry analysis (reference value: 0.2 %); format: functional
[14] = test system: MDA-MB-231; experiment: Induction of apoptosis in human MDA-MB-231 cells incubated for 24 hrs by annexin V-FITC and propidium iodide staining based flow cytometry analysis; format: functional, cell-based; conditions: dose 0.01-0.1 µM
Outline: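 MDA-MB-231 cells (2 × 10^5) plated in six-well plates, treated with vehicle or compound at various concentrations for 24 h at 37 °C. Harvested, washed with ice-cold PBS, stained with Annexin V-FITC/PI and analysed by flow cytometry.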

[15] = test system: MDA-MB-231; experiment: Antimigratory activity against human MDA-MB-231 cells assessed as inhibition of cell migration at 0.3 uM incubated for 20 hrs by wound healing assay; format: functional, cell-based
Outline: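 MDA-MB-231 monolayer grown to confluence, scratched with a sterile pipet tip, rinsed with physiological saline, then given DMEM containing vehicle or compound. Wound imaged after 20 h to assess migration.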

[16] = target: Proto-oncogene tyrosine-protein kinase Src (Homo sapiens) (UniProt P12931); experiment: Inhibition of Src in human MDA-MB-231 cells assessed as inhibition of FAK phosphorylation at 0.1 to 0.3 uM incubated for 20 hrs by Western blot analysis; format: cell-based; conditions: dose 0.1-0.3 µM
Sequence of Proto-oncogene tyrosine-protein kinase Src (Homo sapiens) (P12931 2-536 limits assumed): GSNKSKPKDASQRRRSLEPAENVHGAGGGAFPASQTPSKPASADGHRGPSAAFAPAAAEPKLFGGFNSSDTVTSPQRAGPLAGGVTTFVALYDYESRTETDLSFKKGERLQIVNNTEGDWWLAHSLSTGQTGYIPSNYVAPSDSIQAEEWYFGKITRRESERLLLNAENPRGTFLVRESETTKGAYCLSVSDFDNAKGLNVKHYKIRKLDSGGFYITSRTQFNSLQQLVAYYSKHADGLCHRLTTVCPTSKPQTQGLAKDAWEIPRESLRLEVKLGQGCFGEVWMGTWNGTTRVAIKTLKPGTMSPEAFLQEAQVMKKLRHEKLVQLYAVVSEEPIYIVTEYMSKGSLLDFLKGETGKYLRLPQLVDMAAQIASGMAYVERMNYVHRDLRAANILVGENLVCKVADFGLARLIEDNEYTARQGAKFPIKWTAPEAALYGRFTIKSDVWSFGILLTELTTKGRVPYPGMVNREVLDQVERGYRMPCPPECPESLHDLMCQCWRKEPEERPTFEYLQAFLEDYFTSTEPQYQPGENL
Outline: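 MDA-MB-231 cells treated with a series of concentrations for 20 h at 37 °C. Cells washed with ice-cold saline and lysed in RIPA buffer with protease cocktail. Lysates cleared at 12000 rpm for 10 min at 4 °C and protein quantified by Bradford. Equal protein separated by SDS-PAGE, transferred to PVDF and probed with antibodies.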

[17] = test system: Mus musculus; experiment: In vivo inhibition of Src in SCID mouse xenografted with human MDA-MB-231 cells assessed as reduction in phosphorylation of Src in tumor tissue at 40 mg/kg, po QD for 21 days by immunohistochemical analysis; format: functional, organism-based; conditions: dose 40.0 mg/kg/day, time 21.0 day
Outline: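 Tumors taken from xenografted SCID mice dosed orally at 40 mg/kg/q.d. or given control; mice euthanized at set times. Tumors formalin-fixed and paraffin-embedded, stained by immunohistochemistry for phospho-proteins, and imaged by light microscopy.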

[18] = test system: MDA-MB-231; experiment: Induction of apoptosis in human MDA-MB-231 cells xenografted in SCID mouse assessed as increase in cleaved caspase-3 level in tumor tissue at 40 mg/kg, po QD for 21 days by immunohistochemical analysis; format: functional, organism-based; conditions: dose 40.0 mg/kg/day, time 21.0 day
Outline: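 SCID mice carried subcutaneous MDA-MB-231 xenografts (5 × 10^6 cells in 100 μL). Oral dosing in water with 25% PEG400 and 5% DMSO began at 150–200 mm3. Tumours were removed at the end of study, formalin-fixed and paraffin-embedded, then immunostained.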

[19] = Acute toxicity in Sprague-Dawley rat assessed as histopathological changes in liver at 100 mg/kg, po administered as single dose measured after 24 hrs by H and E staining based light microscope analysis; format: organism-based; conditions: in vivo
Outline: (§4)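 Sprague-Dawley rats received a single oral dose of 100 mg/kg in sterile water with 25% (v/v) PEG400 plus 5% DMSO. Organs were examined by histology and immunohistochemistry for pathological changes. Behaviour and side effects were checked daily.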

[20] = Acute toxicity in Sprague-Dawley rat assessed as histopathological changes in lungs at 100 mg/kg, po administered as single dose measured after 24 hrs by H and E staining based light microscope analysis; format: organism-based; conditions: in vivo; outline: as §4
[21] = test system: MDA-MB-231; experiment: Inhibition of colony formation in human MDA-MB-231 cells at >0.1 uM treated for 12 days by crystal violet staining based visual analysis; format: functional; conditions: dose microM >0.1; time 12 day
Outline: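 MDA-MB-231 cells seeded at 5000 per well in six-well plates and treated the next day, with drug-containing medium replaced every 4 days. After 12 days, colonies fixed with methanol and stained with crystal violet, then photographed.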

Cc1ccc(NC(=O)c2ccc(C)c(C(F)(F)F)c2)cc1C#Cc1nn([C@H]2CC[C@H](O)CC2)c2ncnc(N)c12
IC50 [1]: 8 nM | half-life [2]: 18.9 h | remaining at 1 h, 1 µM [3]: > 90% | remaining at 1 h, 1 µM [4]: > 90% | IC50 [5]: 120 nM | IC50 [6]: > 10000 nM | IC50 [7]: 1290 nM | IC50 [8]: > 10000 nM | IC50 [9]: 455 nM | IC50 [10]: 231 nM | IC50 [11]: 10000 nM | Activity [12]: 2.42% | Activity [13]: 1.23% | Activity [14]: Dose-dependent effect | Activity [15]: Active | inhibition [16]: Active | inhibition [17]: Active | Activity [18]: Active | Activity [19]: Non-Toxic | Activity [20]: Non-Toxic | inhibition (INH) [21]: 100%
